In ChEMBL document CHEMBL5705902, “Role of G Protein-Coupled Receptor Kinases 2 and 3 in μ-Opioid Receptor Desensitization and Internalization” (Mol Pharmacol, 2015):
Calls of active or inactive are those of the source. The rule behind the calls is not given here.

Tests used:
[1] = molecular target: Ribosomal protein S6 kinase alpha-5 (Homo sapiens) (UniProt O75582); assay: Inhibition of human MSK1 at 1 uM in presence of 32ATP relative to control
Outline: (§1)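 Express panel of 52 purified human kinases run in vitro. Kinase activity was measured directly by a radioactive filter-binding assay with ³²ATP, at ATP levels at or below each kinase's calculated Km for ATP. The compound was tested at 1 μM. Each assay was run in duplicate, and activity is given as the mean percentage (with S.D.) of activity without inhibitor.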

[2] = molecular target: Serine/threonine-protein kinase PLK1 (Homo sapiens) (UniProt P53350); assay: Inhibition of human PLK1 assessed as remaining activity at 1 uM in presence of 32ATP relative to control; outline: as §1
[3] = molecular target: Protein kinase C (PKC) (Homo sapiens) (UniProt O94806+P41743+P17252+P05129+Q05655+P05771+Q05513+Q02156+P24723+Q15139+Q04759); assay: Inhibition of PKC (unknown origin) at 1 uM in presence of 32ATP relative to control; assay type: protein assay
Outline: (§2)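 Express screen of 52 purified human kinases run as a radioactive filter-binding assay with 32ATP, at 1 μM inhibitor. ATP was at or below each kinase's calculated Km. Activity is given as percent of the activity without inhibitor. Run in duplicate; mean with S.D.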

[4] = molecular target: Mu-type opioid receptor (Rattus norvegicus) (UniProt P33535); assay: Inhibition of MOPr desensitization (unknown origin) assessed as DAMGO induced loss of functional receptor at 30 uM incubated for 15 mins relative to control
Target sequence in this assay (P33535 whole entry, looked up): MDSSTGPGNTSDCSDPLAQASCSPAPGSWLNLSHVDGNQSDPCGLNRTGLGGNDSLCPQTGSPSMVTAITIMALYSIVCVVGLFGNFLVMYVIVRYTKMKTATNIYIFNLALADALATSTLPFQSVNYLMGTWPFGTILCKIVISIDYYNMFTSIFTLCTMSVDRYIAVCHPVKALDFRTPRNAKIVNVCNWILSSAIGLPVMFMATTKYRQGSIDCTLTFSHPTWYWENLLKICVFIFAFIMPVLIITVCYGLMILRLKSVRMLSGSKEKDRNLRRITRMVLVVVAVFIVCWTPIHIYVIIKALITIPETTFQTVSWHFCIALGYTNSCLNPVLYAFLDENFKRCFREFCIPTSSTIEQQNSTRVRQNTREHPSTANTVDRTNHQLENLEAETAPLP

[5] = molecular target: Serine/threonine-protein kinase pim-1 (Homo sapiens) (UniProt P11309); assay: Inhibition of human PIM1 assessed as remaining activity at 1 uM in presence of 32ATP relative to control; outline: as §1
[6] = molecular target: Mu-type opioid receptor (Rattus norvegicus) (UniProt P33535); assay: Inhibition of HA-tagged rat MOPr in HEK293 cells assessed as prevention in DAMGO induced MOPr phosphorylation at Thr370 level at 30 uM preincubated for 30 mins by western blot analysis; assay type: functional, cell-based
Target sequence in this assay (P33535 whole entry): as the sequence (P33535 whole entry, looked up) above

[7] = molecular target: MAP/microtubule affinity-regulating kinase 3 (Homo sapiens) (UniProt P27448); assay: Inhibition of human MARK3 assessed as remaining activity at 1 uM in presence of 32ATP relative to control; outline: as §1
[8] = molecular target: Mu-type opioid receptor (Rattus norvegicus) (UniProt P33535); assay: Inhibition of HA-tagged rat MOPr stably expressing in HEK293 cells assessed as increase in ERK1/2 phosphorylation level at 30 uM preincubated for 30 mins by westernblot analysis; assay type: functional, cell-based
Outline: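 HEK 293 cells stably expressing HA-tagged rat MOPr were grown to 90% confluence and serum-starved 24 h. Inhibitor was added for 30 min, then DAMGO 10 μM for 5 min. pERK1/2 was measured by Western blot with ECL detection. Densitometry was done in duplicate, normalized to total ERK1/2 and expressed as % of maximal DAMGO response; n = 4.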
Target sequence in this assay (P33535 whole entry): as the sequence (P33535 whole entry, looked up) above

[9] = molecular target: Mu-type opioid receptor (Rattus norvegicus) (UniProt P33535); assay: Inhibition of HA-tagged rat MOPr in HEK293 cells assessed as prevention in DAMGO induced MOPr phosphorylation at Thr376 level at 30 uM preincubated for 30 mins by western blot analysis; assay type: functional, cell-based
Target sequence in this assay (P33535 whole entry): as the sequence (P33535 whole entry, looked up) above

[10] = molecular target: Dual specificity protein kinase TTK (Homo sapiens) (UniProt P33981); assay: Inhibition of human TTK assessed as remaining activity at 1 uM in presence of 32ATP relative to control; outline: as §1
[11] = molecular target: Tyrosine-protein kinase SYK (Homo sapiens) (UniProt P43405); assay: Inhibition of human SYK assessed as remaining activity at 1 uM in presence of 32ATP relative to control; outline: as §1
[12] = molecular target: Mu-type opioid receptor (Rattus norvegicus) (UniProt P33535); assay: Inhibition of MOPr desensitization in wistar rat LC neuron cells assessed as reduction in the DAMGO induced desensitization at 30 uM incubated for 15 mins before in the presence of GF109203X; assay type: functional, cell-based
Target sequence in this assay (P33535 whole entry): as the sequence (P33535 whole entry, looked up) above

[13] = molecular target: Receptor-interacting serine/threonine-protein kinase 2 (Homo sapiens) (UniProt O43353); assay: Inhibition of human RIPK2 assessed as remaining activity at 1 uM in presence of 32ATP relative to control; outline: as §1
[14] = molecular target: Serine/threonine-protein kinase Nek6 (Homo sapiens) (UniProt Q9HC98); assay: Inhibition of human NEK6 assessed as remaining activity at 1 uM in presence of 32ATP relative to control; outline: as §1
[15] = molecular target: Mu-type opioid receptor (Rattus norvegicus) (UniProt P33535); assay: Inhibition of MOPr desensitization (unknown origin) assessed as drop in maximum morphine response at 30 uM incubated for 15 mins relative to control
Target sequence in this assay (P33535 whole entry, looked up): as above

[16] = molecular target: Mu-type opioid receptor (Rattus norvegicus) (UniProt P33535); assay: Inhibition of HA-tagged rat MOPr in HEK293 cells assessed as reduction in DAMGO induced MOPr internalization level at 30 uM preincubated for 30 mins by ELISA method; assay type: functional, cell-based
Outline: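 Surface HA-MOPr in HEK 293 cells was prelabeled with anti-HA for 1 h at 4°C, then inhibitor (3 or 30 μM) was given for 30 min at 37°C, then DAMGO 10 μM at 37°C. Surface receptor was measured by ELISA and normalized to cells not exposed to DAMGO; n = 3–4.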
Target sequence in this assay (P33535 whole entry): as the sequence (P33535 whole entry, looked up) above

[17] = molecular target: Serine/threonine-protein kinase STK11 (Homo sapiens) (UniProt Q15831); assay: Inhibition of human LKB1 assessed as remaining activity at 1 uM in presence of 32ATP relative to control; outline: as §1
[18] = molecular target: Mu-type opioid receptor (Rattus norvegicus) (UniProt P33535); assay: Inhibition of HA-tagged rat MOPr in HEK293 cells assessed as reduction in DAMGO induced MOPr internalization level at 30 uM preincubated for 30 mins by confocal microscopy analysis; assay type: functional, cell-based
Outline: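 HA-MOPr HEK 293 cells were prelabeled with anti-HA at 4°C for 1 h, then given inhibitor (30 μM) 30 min at 37°C and DAMGO 10 μM. Cells were stained with a fluorescein secondary and Hoechst and imaged by confocal microscopy (63× oil); repeated 3 times.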
Target sequence in this assay (P33535 whole entry): as the sequence (P33535 whole entry, looked up) above

[19] = molecular target: SRSF protein kinase 1 (Homo sapiens) (UniProt Q96SB4); assay: Inhibition of human SRPK1 assessed as remaining activity at 1 uM in presence of 32ATP relative to control; outline: as §1
[20] = molecular target: Protein kinase C alpha type (Homo sapiens) (UniProt P17252); assay: Inhibition of human PKCalpha assessed as remaining activity at 1 uM in presence of 32ATP relative to control; outline: as §1
[21] = molecular target: Homeodomain-interacting protein kinase 2 (Homo sapiens) (UniProt Q9H2X6); assay: Inhibition of human HIPK2 assessed as remaining activity at 1 uM in presence of 32ATP relative to control; outline: as §1
[22] = molecular target: Calcium/calmodulin-dependent protein kinase type 1 (Homo sapiens) (UniProt Q14012); assay: Inhibition of human CAMK1 assessed as remaining activity at 1 uM in presence of 32ATP relative to control; outline: as §2
[23] = molecular target: cAMP-dependent protein kinase (PKA) (Homo sapiens) (UniProt P22694+P17612+P22612); assay: Inhibition of PKA (unknown origin) at 1 uM in presence of 32ATP relative to control; assay type: protein assay; outline: as §2
[24] = molecular target: Mitogen-activated protein kinase 8 (Homo sapiens) (UniProt P45983); assay: Inhibition of human JNK1 assessed as remaining activity at 1 uM in presence of 32ATP relative to control; outline: as §1
Sequence of Mitogen-activated protein kinase 8 (Homo sapiens) (P45983 whole entry): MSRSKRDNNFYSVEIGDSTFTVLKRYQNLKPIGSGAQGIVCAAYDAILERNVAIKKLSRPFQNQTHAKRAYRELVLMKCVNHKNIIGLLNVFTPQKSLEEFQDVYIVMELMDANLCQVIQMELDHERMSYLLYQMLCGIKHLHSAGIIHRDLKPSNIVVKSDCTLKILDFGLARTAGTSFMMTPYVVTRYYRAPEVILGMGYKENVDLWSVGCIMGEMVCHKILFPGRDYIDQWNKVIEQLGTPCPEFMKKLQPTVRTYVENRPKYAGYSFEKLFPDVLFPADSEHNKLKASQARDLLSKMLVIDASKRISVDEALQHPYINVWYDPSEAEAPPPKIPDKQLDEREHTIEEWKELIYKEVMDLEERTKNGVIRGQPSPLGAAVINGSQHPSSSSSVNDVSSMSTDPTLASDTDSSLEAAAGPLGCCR

Sequence of Receptor-interacting serine/threonine-protein kinase 2 (Homo sapiens) (O43353 whole entry): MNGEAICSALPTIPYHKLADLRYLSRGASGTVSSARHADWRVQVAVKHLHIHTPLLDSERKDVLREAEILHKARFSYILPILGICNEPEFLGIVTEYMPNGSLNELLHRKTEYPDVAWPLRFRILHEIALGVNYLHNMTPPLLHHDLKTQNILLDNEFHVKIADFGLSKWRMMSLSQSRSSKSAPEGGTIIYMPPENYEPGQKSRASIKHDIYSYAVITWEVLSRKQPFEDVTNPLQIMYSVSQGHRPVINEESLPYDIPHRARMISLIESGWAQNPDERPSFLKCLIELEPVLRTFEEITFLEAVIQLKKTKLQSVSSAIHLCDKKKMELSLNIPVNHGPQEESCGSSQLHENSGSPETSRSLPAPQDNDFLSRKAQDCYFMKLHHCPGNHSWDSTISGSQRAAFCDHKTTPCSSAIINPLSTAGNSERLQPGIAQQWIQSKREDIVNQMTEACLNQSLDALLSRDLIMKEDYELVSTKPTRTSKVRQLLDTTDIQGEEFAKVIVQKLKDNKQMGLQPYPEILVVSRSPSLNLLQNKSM
Sequence of Serine/threonine-protein kinase PLK1 (Homo sapiens) (P53350 whole entry): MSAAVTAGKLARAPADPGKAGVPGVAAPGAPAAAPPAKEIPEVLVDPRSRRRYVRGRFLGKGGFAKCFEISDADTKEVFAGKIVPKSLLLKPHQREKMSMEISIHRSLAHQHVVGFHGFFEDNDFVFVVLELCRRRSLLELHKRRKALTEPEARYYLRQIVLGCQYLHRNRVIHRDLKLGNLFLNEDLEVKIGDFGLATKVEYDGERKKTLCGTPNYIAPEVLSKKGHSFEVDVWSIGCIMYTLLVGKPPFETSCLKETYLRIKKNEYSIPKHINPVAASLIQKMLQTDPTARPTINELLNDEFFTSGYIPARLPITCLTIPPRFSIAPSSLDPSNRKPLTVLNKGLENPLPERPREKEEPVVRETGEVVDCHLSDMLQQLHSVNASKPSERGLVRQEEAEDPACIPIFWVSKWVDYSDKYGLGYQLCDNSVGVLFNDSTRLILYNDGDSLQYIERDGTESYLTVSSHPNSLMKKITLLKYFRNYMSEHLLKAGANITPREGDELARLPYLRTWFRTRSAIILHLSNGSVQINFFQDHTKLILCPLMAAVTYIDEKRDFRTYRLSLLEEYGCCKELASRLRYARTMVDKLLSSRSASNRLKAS
Sequence of Ribosomal protein S6 kinase alpha-5 (Homo sapiens) (O75582 whole entry, looked up): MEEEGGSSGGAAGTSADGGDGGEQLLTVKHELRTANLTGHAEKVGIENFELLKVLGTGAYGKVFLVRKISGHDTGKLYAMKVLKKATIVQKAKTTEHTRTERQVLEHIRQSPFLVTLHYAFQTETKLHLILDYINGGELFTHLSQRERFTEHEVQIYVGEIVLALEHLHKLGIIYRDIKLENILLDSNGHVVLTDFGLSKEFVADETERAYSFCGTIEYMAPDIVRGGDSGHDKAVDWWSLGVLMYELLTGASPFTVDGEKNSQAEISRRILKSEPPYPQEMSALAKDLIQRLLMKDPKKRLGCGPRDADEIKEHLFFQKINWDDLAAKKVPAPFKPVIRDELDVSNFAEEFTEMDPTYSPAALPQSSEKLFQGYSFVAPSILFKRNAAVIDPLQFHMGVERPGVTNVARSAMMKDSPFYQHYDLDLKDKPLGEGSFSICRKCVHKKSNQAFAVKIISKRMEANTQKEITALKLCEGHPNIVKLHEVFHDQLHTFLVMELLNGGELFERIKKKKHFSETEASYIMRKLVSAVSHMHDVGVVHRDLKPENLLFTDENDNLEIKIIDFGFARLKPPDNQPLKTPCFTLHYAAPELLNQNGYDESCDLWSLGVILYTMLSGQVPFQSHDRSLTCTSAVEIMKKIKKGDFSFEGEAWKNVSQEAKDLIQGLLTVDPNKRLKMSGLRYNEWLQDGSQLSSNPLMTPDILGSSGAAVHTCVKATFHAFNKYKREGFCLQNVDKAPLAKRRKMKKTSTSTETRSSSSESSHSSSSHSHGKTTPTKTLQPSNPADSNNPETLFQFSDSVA
Sequence of Serine/threonine-protein kinase STK11 (Homo sapiens) (Q15831 whole entry): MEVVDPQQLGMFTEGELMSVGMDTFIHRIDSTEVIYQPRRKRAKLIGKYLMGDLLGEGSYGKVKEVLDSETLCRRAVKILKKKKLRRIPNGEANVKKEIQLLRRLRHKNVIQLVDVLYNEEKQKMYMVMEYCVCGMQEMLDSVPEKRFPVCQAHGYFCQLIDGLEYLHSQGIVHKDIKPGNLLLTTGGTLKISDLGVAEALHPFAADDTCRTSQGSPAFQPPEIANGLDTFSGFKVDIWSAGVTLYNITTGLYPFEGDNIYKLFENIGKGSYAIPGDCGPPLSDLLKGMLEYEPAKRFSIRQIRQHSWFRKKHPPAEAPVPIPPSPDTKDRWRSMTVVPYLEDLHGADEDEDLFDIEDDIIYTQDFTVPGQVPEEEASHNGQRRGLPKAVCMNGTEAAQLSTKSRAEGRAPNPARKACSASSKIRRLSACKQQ
Sequence of Calcium/calmodulin-dependent protein kinase type 1 (Homo sapiens) (Q14012 whole entry, looked up): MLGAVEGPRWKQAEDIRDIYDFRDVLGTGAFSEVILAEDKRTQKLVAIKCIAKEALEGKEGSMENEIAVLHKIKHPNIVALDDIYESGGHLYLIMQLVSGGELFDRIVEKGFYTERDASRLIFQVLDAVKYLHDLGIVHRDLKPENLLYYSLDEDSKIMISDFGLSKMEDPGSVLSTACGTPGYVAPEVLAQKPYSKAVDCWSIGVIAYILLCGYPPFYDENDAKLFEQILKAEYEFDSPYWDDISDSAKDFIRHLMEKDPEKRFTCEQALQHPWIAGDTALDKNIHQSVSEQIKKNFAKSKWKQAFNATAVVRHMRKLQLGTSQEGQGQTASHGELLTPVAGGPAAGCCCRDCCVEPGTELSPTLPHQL

Cn1c(CNc2cccc(C(=O)NCc3ccccc3C(F)(F)F)c2)nnc1-c1ccncc1
inhibition [1]: > 50% | Activity [2]: 106% | inhibition [3]: < 20% | inhibition [4]: 59% | Activity [5]: 107% | inhibition [6]: Active | Activity [7]: 92% | inhibition [8]: Active | inhibition [9]: Active | Activity [10]: 89% | Activity [11]: 103% | inhibition [12]: inactive | Activity [13]: 93% | Activity [14]: 95% | inhibition [15]: 44% | inhibition [16]: Active | Activity [17]: 91% | inhibition [18]: Active | Activity [19]: 91% | Activity [20]: 96% | Activity [21]: 103% | Activity [22]: 101% | inhibition [23]: < 20% | Activity [24]: 93%
